# Experimental data: ChEMBL document CHEMBL3414437, “Synthesis of CDDO-amino acid-nitric oxide donor trihybrids as potential antitumor agents against both drug-sensitive and drug-resistant colon cancer” (J Med Chem, 2015)
# The source made the active and inactive calls. No cut-off for these calls is given here.
# Key:
# [1] = biological target: Signal transducer and activator of transcription 3 (Homo sapiens) (UniProt P40763); experiment: Inhibition of STAT3 protein phosphorylation in FU-resistant human HCT8 cells at 0.25 to 1 uM incubated for 24 hrs by Western blotting method; format: cell-based; conditions: HCT-8
# Sequence of Signal transducer and activator of transcription 3 (Homo sapiens) (P40763 whole entry): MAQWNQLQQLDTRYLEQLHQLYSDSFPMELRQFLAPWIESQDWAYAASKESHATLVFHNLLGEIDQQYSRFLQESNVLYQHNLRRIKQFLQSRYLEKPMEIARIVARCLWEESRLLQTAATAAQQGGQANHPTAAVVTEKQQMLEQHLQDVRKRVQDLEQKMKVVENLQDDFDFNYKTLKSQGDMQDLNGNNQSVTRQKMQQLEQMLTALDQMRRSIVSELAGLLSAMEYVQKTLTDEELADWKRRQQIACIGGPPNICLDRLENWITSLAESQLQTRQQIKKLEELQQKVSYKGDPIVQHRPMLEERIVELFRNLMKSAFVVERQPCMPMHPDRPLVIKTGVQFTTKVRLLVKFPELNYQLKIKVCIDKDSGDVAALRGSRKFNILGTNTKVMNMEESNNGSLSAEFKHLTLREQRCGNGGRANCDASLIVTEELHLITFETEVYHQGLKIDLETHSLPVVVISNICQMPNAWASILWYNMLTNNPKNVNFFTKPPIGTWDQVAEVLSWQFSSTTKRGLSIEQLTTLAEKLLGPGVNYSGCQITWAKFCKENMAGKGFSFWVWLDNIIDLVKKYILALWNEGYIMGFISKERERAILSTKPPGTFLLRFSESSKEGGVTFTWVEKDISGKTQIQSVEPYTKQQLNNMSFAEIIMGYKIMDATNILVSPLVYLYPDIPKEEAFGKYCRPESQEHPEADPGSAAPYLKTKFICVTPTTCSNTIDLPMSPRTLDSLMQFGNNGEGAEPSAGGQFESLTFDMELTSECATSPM
# Summary of the method: (§1)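 Cells (1 x 10^6) grown 24 h in 6 cm dishes, then exposed in duplicate for 24 h to 0.25, 0.5 or 1 µM compound, with or without PTIO. Lysates (20 µg/lane) were run on 7.5% SDS-PAGE, blotted to PVDF and blocked in 5% milk. HRP secondaries with ECL detection; bands quantified by densitometry against β-actin or GAPDH. Three separate experiments, mean ± SD.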
# Mus musculus [2] = experiment: Toxicity in nude BALB/c mouse xenografted with FU-resistant human HCT8 cells assessed as abnormal size changes in liver at 17.8 to 35.7 umol/kg administered as via oral gavage daily for 21 days; format: organism-based, HCT-8; conditions: in vivo, 504 h
# Summary of the method: (§2)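 Male BALB/c nude mice aged 6-8 weeks, implanted s.c. in the right flank with HCT-8/5-FU cells (2 × 10^6). Once tumors reached 180-200 mm3 (days 9-11), randomized to daily gavage for 21 days in cremophor-EL/DMSO/PBS (1:1:8), 0.2 mL. At the end, liver, kidney, lung and heart checked for size, colour and weight. n = 8 per group.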
# [3] = (§3) Antiproliferative activity against human HCT8 cells assessed as inhibition of cell proliferation at 1 uM after 72 hrs by MTT assay; format: functional; conditions: HCT-8, 72 h, read-out: GI
# Summary of the method: (§4)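 Cells grown in DMEM with 10% FBS and exposed to compound at 1 µM for 72 h. Proliferation measured by MTT at 570 nm and expressed as % inhibition versus untreated cells. Mean ± SD of three independent experiments.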
# Mus musculus [4] = experiment: Toxicity in male ICR mouse assessed as body weight level at 2.38 x 10^3 umol/kg administered as single dose via oral gavage measured on day 7 post treatment (reference value: 19.8 +/- 0.92 g); format: organism-based; conditions: in vivo
# [5] = biological target: RAC-alpha serine/threonine-protein kinase (Homo sapiens) (UniProt P31749); experiment: Inhibition of AKT protein phosphorylation in FU-resistant human HCT8 cells at 0.25 to 1 uM incubated for 24 hrs by Western blotting method; format: cell-based; conditions: HCT-8; summary of the method: as §1
# Sequence of RAC-alpha serine/threonine-protein kinase (Homo sapiens) (P31749 whole entry): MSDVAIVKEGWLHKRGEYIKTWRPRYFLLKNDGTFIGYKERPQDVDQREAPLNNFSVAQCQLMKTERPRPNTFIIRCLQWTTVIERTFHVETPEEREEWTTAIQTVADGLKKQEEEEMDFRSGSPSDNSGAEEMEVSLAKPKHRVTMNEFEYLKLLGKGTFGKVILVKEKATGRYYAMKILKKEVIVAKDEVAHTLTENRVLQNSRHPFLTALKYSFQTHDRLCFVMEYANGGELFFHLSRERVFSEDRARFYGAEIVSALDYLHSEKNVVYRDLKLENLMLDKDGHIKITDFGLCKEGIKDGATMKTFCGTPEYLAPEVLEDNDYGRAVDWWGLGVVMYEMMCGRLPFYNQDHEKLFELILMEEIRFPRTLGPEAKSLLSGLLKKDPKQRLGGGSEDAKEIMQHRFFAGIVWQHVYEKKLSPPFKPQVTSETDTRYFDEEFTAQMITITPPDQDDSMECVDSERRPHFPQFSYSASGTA
# Mus musculus [6] = experiment: Toxicity in ICR mouse assessed as body weight changes at 0.60 x 10^3 to 2.38 x 10^3 umol/kg administered as single dose via oral gavage measured up to 14 days post treatment; format: organism-based; conditions: in vivo, 336 h
# Summary of the method: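 Adult ICR mice of either sex were randomised and given a single oral gavage dose of 500, 1000, 1500 or 2000 mg/kg in cremophor-EL/DMSO/PBS (1:1:8). Survival, behaviour, water and food intake, body weight and activity were monitored for up to 14 days. Body weights were taken on days 0, 7 and 14.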
# Mus musculus [7] = experiment: Toxicity in female ICR mouse assessed as body weight level at 2.38 x 10^3 umol/kg administered as single dose via oral gavage measured on day 14 post treatment (reference value: 19.5 +/- 0.85 g); format: organism-based; conditions: in vivo
# Mus musculus [8] = experiment: Toxicity in nude BALB/c mouse xenografted with FU-resistant human HCT8 cells assessed as abnormal weight changes in kidney at 17.8 to 35.7 umol/kg administered as via oral gavage daily for 21 days; format: organism-based, HCT-8; conditions: in vivo, 504 h; summary of the method: as §2
# [9] = biological target: T1, Multidrug resistance-associated protein 1 (Homo sapiens, UniProt P33527); experiment: Induction of nitrosylation of MRP1 protein in FU-resistant human HCT8 cells at 0.25 to 1 uM incubated for 24 hrs by Western blotting method; format: cell-based; conditions: hct-8, 24 h
# T1 sequence (P33527 whole entry): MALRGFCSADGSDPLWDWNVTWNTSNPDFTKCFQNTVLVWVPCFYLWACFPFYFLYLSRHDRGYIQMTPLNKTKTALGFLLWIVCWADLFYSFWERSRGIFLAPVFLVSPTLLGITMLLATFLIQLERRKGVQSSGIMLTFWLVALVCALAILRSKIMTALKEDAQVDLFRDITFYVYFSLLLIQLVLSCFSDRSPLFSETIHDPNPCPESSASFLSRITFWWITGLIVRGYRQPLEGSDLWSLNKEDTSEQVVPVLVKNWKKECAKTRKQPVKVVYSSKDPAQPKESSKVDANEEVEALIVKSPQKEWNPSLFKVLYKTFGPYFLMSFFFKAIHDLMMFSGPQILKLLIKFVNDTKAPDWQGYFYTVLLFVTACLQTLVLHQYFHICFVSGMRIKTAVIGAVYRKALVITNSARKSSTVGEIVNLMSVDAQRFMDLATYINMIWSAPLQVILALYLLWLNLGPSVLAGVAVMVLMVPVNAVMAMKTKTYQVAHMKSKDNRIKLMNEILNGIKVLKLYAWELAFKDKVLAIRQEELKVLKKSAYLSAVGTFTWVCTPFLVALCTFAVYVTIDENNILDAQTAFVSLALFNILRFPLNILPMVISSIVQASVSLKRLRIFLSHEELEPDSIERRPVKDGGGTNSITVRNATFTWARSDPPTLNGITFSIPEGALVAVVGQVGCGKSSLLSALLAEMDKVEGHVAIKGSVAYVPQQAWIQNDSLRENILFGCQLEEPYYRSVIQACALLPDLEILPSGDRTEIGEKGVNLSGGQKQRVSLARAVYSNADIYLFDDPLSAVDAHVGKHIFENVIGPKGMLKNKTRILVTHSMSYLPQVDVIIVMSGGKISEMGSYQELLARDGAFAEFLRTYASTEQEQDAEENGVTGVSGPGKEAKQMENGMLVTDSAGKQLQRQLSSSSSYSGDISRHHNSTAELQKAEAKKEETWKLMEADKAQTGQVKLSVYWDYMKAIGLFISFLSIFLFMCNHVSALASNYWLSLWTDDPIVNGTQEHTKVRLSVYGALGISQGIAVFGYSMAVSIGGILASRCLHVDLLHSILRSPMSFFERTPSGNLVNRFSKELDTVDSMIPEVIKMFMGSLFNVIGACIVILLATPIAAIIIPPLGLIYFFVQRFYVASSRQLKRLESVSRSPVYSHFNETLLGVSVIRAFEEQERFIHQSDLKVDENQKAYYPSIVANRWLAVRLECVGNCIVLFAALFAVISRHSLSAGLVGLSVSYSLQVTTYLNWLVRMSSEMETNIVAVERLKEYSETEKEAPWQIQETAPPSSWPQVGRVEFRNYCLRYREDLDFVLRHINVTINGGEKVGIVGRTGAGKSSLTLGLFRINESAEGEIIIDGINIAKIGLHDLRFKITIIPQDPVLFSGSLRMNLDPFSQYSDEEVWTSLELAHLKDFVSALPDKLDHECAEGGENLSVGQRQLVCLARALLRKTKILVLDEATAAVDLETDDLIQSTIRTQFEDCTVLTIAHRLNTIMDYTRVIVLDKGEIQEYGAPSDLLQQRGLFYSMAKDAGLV
# Summary of the method: (§5)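 HCT-8/5-FU cells (1 × 10^6) treated in duplicate for 24 h with 0.25, 0.5 or 1 µM test compound or 1 µM reference, with or without PTIO. Lysates immunoprecipitated overnight at 4 °C with anti-nitrotyrosine antibody on protein G beads. Eluates blotted with specific anti-Pgp, anti-MRP1 or anti-BCRP antibodies and quantified by densitometry. Mean ± SD of three experiments.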
# [10] = biological target: Signal transducer and activator of transcription 3 (Homo sapiens) (UniProt P40763); experiment: Inhibition of STAT3 protein phosphorylation in human HCT8 cells at 0.25 to 1 uM incubated for 24 hrs by Western blotting method; format: cell-based; conditions: HCT-8; summary of the method: as §1
# Mus musculus [11] = experiment: Toxicity in nude BALB/c mouse xenografted with FU-resistant human HCT8 cells assessed as abnormal weight changes in liver at 17.8 to 35.7 umol/kg administered as via oral gavage daily for 21 days; format: organism-based, HCT-8; conditions: in vivo, 504 h; summary of the method: as §2
# HCT-8 [12] = experiment: Antitumor activity against FU-resistant human HCT8 cells xenografted in nude BALB/c mouse assessed as reduction in tumor volume at 17.8 to 35.7 umol/kg administered as via oral gavage daily for 21 days; format: functional
# Summary of the method: (§6)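 Male BALB/c nude mice, 6–8 weeks old, inoculated s.c. in the right flank with HCT-8/5-FU cells (2 × 10^6). Once tumors reached 180–200 mm3 (days 9–11), mice were randomized (n = 8) to daily oral gavage for 21 days in cremophor-EL/DMSO/PBS (1:1:8). Tumor volume = W2(L/2), caliper-measured every other day, blinded; tumors weighed at end.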
# HCT-8 [13] = experiment: Inhibition of HIF-1alpha protein expression in human HCT8 cells at 0.25 to 1 uM incubated for 24 hrs by Western blotting method; format: functional, cell-based; summary of the method: as §1
# HCT-8 [14] = experiment: as §3; format: functional; summary of the method: as §4
# [15] = Antitumor activity against FU-resistant human HCT8 cells xenografted in nude BALB/c mouse assessed as reduction in tumor weight at 59.4 umol/kg administered as via oral gavage daily for 21 days; format: functional; conditions: HCT-8, po, 504 h; summary of the method: as §6
# HCT-8 [16] = experiment: Inhibition of HIF-1alpha protein expression in human HCT8 cells at 1 uM incubated for 24 hrs by Western blotting method; format: functional, cell-based; summary of the method: as §1
# [17] = biological target: Signal transducer and activator of transcription 3 (Homo sapiens) (UniProt P40763); experiment: Inhibition of STAT3 protein phosphorylation in human HCT8 cells at 1 uM incubated for 24 hrs by Western blotting method; format: cell-based; conditions: HCT-8; summary of the method: as §1
# Mus musculus [18] = experiment: Toxicity in nude BALB/c mouse xenografted with FU-resistant human HCT8 cells assessed as abnormal color changes in liver at 59.4 umol/kg administered as via oral gavage daily for 21 days; format: organism-based, HCT-8; conditions: in vivo, 504 h; summary of the method: as §2
# Mus musculus [19] = experiment: Toxicity in nude BALB/c mouse xenografted with FU-resistant human HCT8 cells assessed as abnormal weight changes in heart at 59.4 umol/kg administered as via oral gavage daily for 21 days; format: organism-based, HCT-8; conditions: in vivo, 504 h; summary of the method: as §2
# HCT-8 [20] = experiment: Inhibition of ERK protein phosphorylation in human HCT8 cells at 1 uM incubated for 24 hrs by Western blotting method; format: cell-based; summary of the method: as §1
# Mus musculus [21] = experiment: Toxicity in nude BALB/c mouse xenografted with FU-resistant human HCT8 cells assessed as body weight level at 59.4 umol/kg administered as via oral gavage daily for 21 days (reference value: 20.8 +/- 2.2 g); format: organism-based, HCT-8; conditions: in vivo, 504 h
# Summary of the method: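 Male BALB/c nude mice, 6-8 weeks old, inoculated s.c. in right flank with HCT-8/5-FU cells (2 × 10^6/mouse). Once tumors reached 180-200 mm3 (9-11 days post-implantation), mice were randomized and dosed by gavage daily for 21 consecutive days in cremophor-EL/DMSO/PBS (1:1:8) (vehicle alone 0.2 mL). Body weights recorded on day 1 and day 21. Organ size, color and weights were inspected for liver, kidney, lung and heart. n = 8 per group; mean ± SD.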
# Mus musculus [22] = experiment: Toxicity in nude BALB/c mouse xenografted with FU-resistant human HCT8 cells assessed as abnormal color changes in kidney at 59.4 umol/kg administered as via oral gavage daily for 21 days; format: organism-based, HCT-8; conditions: in vivo, 504 h; summary of the method: as §2
# [23] = biological target: T1, Multidrug resistance-associated protein 1; experiment: Induction of nitrosylation of MRP1 protein in FU-resistant human HCT8 cells at 1 uM incubated for 24 hrs by Western blotting method; format: cell-based; conditions: hct-8, 24 h; summary of the method: as §5
smiles,measurement,setting,value
CC1(C)CC[C@]2(C(=O)NCC(=O)OCC#CCOc3no[n+]([O-])c3S(=O)(=O)c3ccccc3)CC[C@]3(C)[C@H](C(=O)C=C4[C@@]5(C)C=C(C#N)C(=O)C(C)(C)[C@@H]5CC[C@]43C)[C@@H]2C1,inhibition,[1],Dose-dependent effect
same,Activity,Mus musculus [2],Non-toxic
same,inhibition of growth at 1 µM,[3],> 90%
same,Activity,Mus musculus [4],26.7 g
same,inhibition,[5],Dose-dependent effect
same,Activity,Mus musculus [6],Non-toxic
same,Activity,Mus musculus [7],30 g
same,Activity,Mus musculus [8],Non-toxic
same,Activity,[9],Dose-dependent effect
same,inhibition,[10],Dose-dependent effect
same,Activity,Mus musculus [11],Non-toxic
same,inhibition,HCT-8 [12],Dose-dependent effect
same,inhibition,HCT-8 [13],Dose-dependent effect
COC(=O)[C@]12CCC(C)(C)C[C@H]1[C@H]1C(=O)C=C3[C@@]4(C)C=C(C#N)C(=O)C(C)(C)[C@@H]4CC[C@@]3(C)[C@]1(C)CC2 [BARDOXOLONE METHYL],growth inhibition (GI),HCT-8 [14],Active
same,inhibition in vivo at 59.4 µmol/kg,[15],58.4%
same,inhibition,HCT-8 [16],Active
same,inhibition,[17],Active
same,Activity,Mus musculus [18],Non-toxic
same,Activity,Mus musculus [19],Non-toxic
same,inhibition,HCT-8 [20],Active
same,Activity,Mus musculus [21],16.7 g
same,Activity,Mus musculus [22],Non-toxic
same,Activity,[23],Not Active
